EBI2 antag: antagonists of human EBI2 receptor. inhibition, % at 5 µM. EBI2 beta-arrestin recruitment, luminescence, 7a,25-OHC stimulated. 0.81% of 360,000 active. P32249; in the data active = inhibition above about 38%;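 note: enzyme fragment complementation signal reports receptor beta-arrestin coupling in cells; 0% = agonist plus DMSO wells and 100% = wells without agonist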
CXCR6 inh: inhibitors of human CXCR6 receptor | O00574 | CHO-K1 PathHunter CXCR6 beta-arrestin, luminescence | inhibition, % at 20 µM | 0.36% of 360,000 active | AID 602244; in the data active = inhibition above about 34%, passing the limit was not always enough;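 note: antagonist mode with CXCL16 agonist at 10 nM final; 0% = 10 nM CXCL16 with DMSO and 100% = unstimulated wells without agonist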
Target sequence (O00574 whole entry, looked up): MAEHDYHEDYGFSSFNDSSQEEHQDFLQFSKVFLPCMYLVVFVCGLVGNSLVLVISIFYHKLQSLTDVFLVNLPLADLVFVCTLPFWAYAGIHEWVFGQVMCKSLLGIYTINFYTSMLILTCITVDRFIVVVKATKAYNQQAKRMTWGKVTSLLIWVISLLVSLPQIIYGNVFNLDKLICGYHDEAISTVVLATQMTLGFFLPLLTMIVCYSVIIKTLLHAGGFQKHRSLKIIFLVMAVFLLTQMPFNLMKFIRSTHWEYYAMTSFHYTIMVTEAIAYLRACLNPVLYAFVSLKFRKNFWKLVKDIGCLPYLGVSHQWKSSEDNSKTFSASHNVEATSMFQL
CCR6 antag: antagonists of human CCR6 receptor; P51684; CHO-K1 CCR6 PathHunter beta-arrestin, luminescence, CCL20-stimulated; inhibition, % at 20 µM; 0.49% of 340,000 active; AID 493098;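 active = compounds whose inhibition of the agonist-driven luminescence signal at 20 µM reaches about 50%, limit read from the data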;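 note: cells stimulated with CCL20 at 14 nM final; plate controls were DMSO with CCL20 for no effect and DMSO without agonist for full effect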
APJ antag: blocks the human apelin receptor APJ | P35414 | CHO-K1 APJ beta-arrestin complementation, luminescence | inhibition, % at 20 µM | 0.32% of 330,000 active;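 active = inhibition above about 40% at 20 µM, limit read from the data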;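 note: cells challenged with 10 nM apelin-13 agonist together with compound; plate controls were apelin-13 plus DMSO wells for no effect and DMSO wells lacking apelin-13 for full effect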
Target sequence (P35414 whole entry, looked up): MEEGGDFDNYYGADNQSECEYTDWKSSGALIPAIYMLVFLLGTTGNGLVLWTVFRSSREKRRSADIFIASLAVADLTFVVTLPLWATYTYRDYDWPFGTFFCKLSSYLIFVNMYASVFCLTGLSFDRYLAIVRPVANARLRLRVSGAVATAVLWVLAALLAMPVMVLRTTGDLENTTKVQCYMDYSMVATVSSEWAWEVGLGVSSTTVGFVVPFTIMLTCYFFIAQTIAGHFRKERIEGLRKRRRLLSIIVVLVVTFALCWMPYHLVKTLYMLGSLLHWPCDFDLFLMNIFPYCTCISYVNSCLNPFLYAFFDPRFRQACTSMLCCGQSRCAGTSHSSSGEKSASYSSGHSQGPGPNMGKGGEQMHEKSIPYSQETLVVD
APJ ag: APJ receptor agonism; P35414; AID 2520; activation, % at 20 µM; CHO-K1 APJ PathHunter beta-arrestin, luminescence; 0% DMSO wells, 100% apelin; 0.11% of 330,000 active;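 active = activation more than six SD over the plate average, tested at 20 µM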;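 note: 0% = DMSO alone and 100% = apelin-13 at 10 nM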
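Assay system: CHO-K1 cells stably expressing ProLink-tagged human APJ and arrestin–beta-gal acceptor. Compound dosing: 20 µM single point, 1% DMSO. Times: 16-18 h seeding, 90 min dark compound exposure, 60 min detection. Detection: beta-gal luminescence. Evaluation: APJ–arrestin association signal. Controls: negative DMSO alone, positive Apelin-13 at 10 nM.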
iPSC survival up: hiPSC single-cell survival enhancement; ATPlite luminescence; 100% = ROCK inhibitor wells, 0% = DMSO; survival enhancement, % at 20 µM; 0.044% of 360,000 active; AID 602274; in the data active = survival enhancement above about 18%;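 note: cells exposed to compounds for 16 hours before the ATP read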
EBI2 antag conf: confirmation of human EBI2 receptor antagonists; shares compounds with EBI2 antag; EBI2 beta-arrestin luminescence, 7a,25-OHC antagonism; inhibition, % at 5 µM; 29% of 2,400 active;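 active = inhibition of at least 50%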
EBI2 ag: activates EBI2, counter-screen for EBI2 antagonists. shares compounds with EBI2 antag. EBI2-expressing cells, agonist mode, luminescence, 60 min; 0% vehicle, 100% 7α,25-dihydroxycholesterol control. activation, % at 5 µM. 2,400 tested, under 10 active. AID 652000;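 active = activation of at least 50%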
bGal counter: counter-screen for EBI2 antagonists: E. coli beta-galactosidase inhibition; shares compounds with EBI2 antag; purified beta-galactosidase, luminescent Galacton Star, 15 min; inhibition, % at 5 µM; 1% of 2,400 active; AID 652176;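 active = replicate-average signal at least 3 plate SD below neutral wells, shown as high inhibition, flagging enzyme-inhibiting false positives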;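 note: 0% = DMSO wells with enzyme and 100% = wells lacking enzyme; higher means stronger loss of beta-gal luminescence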
* hit, by the source's call; . = no result shown. Only some compounds are listed: those with a hit (about 1.5% of all), similar ones and a draw of the others.

SMILES	EBI2 antag	CXCR6 inh	CCR6 antag	APJ antag	APJ ag	iPSC survival up	EBI2 antag conf	EBI2 ag	bGal counter
Cc1cccc(NC(=O)c2ccc(OC3CSC3)cc2)c1	55.4*	-14.5	0.8	2.8	-3.4	-1.6	48.1	1.8	-2.6
COc1ccc(OCC(=O)N2CCN(c3nnc(-c4ccccc4)c4ccccc34)CC2)cc1	91.7*	4.0	-0.4	18.0	-4.2	2.5	79.8*	-0.9	10.8
Cc1cccc(NC(=O)/C=C/c2ccc([N+](=O)[O-])s2)c1	26.4	9.9	3.0	.	.	-2.0	.	.	.
Cc1ccc2c(CC(=O)N3CCN(S(=O)(=O)c4ccc5c(c4)OCCO5)CC3)coc2c1	50.4*	-0.2	-3.3	0.9	-0.9	0.2	13.3	-0.6	-10.3
COc1cccc(/C=N/Nc2ccc([N+](=O)[O-])cc2)c1O	15.0	12.4	34.7	14.9	-2.7	-0.5	.	.	.
CN(C(=O)COC(=O)CNC(=O)c1ccc2ccccc2c1)c1c(N)n(Cc2ccccc2)c(=O)[nH]c1=O	-10.8	3.7	-1.8	9.2	-2.0	-0.5	.	.	.
Cc1cc(C(=O)COC(=O)C2CCN(C(=O)c3ccc(Cl)cc3)CC2)c(C)n1CC1CCCO1 (stereo not drawn)	72.7*	-0.5	6.8	-13.5	-1.0	0.8	50.6*	0.9	0.1
Cc1ccc(S(=O)(=O)N2CCCN(C(=O)c3cc4ccccc4[nH]3)CC2)cc1	53.9*	-2.3	13.4	-6.5	-3.4	-0.6	33.6	0.6	10.4
CCCNC(=O)c1ccc2c(c1)S(=O)(=O)c1ccccc1C2=O	-7.6	-4.1	-4.2	-55.5	9.8	-0.2	.	.	.
CCN(CC)CCCNC(=O)c1cc(-c2ccccc2)c(N2CCCCC2)s1	5.8	1.9	13.4	25.3	-1.4	-0.9	.	.	.
O=C(COC(=O)c1cc([N+](=O)[O-])ccc1N1CCOCC1)Nc1ccccc1OC(F)F	2.0	-1.2	14.7	-58.9	9.4	1.4	.	.	.
CCOc1ccccc1NC(=O)CCNC(=O)N1CC(=O)Nc2ccccc21	-1.2	-2.4	.	.	.	-2.4	.	.	.
COc1ccc(CNC(=O)C2CCN(S(=O)(=O)c3ccc4c(c3)N(C(C)=O)CCO4)CC2)cc1	72.8*	-8.4	8.7	27.7	-0.9	-0.6	46.1	1.0	3.4
CCC(C(=O)N1CCOCC1)n1nc(C)c2sc3ccccc3c2c1=O (stereo not drawn)	0.2	-4.9	-3.4	7.5	-2.5	0.0	.	.	.
O=S(=O)(NC1=NCCC1)c1cccc(NC(=S)Nc2ccc(OC(F)F)cc2)c1	48.3*	0.6	12.2	13.6	-7.6	-1.2	31.4	-0.9	-3.8
COc1ccc(/C=C/C(=O)c2ccc([N+](=O)[O-])o2)cc1OC	.	.	49.0	-126.4	21.4	.	.	.	.
CCc1ccc(N=Nc2ccc(O)c3[nH]cnc23)cc1	-21.0	29.9	40.8	30.3	-6.7	-0.6	.	.	.
COc1ccc(CNC(=O)C2CCN(C(=O)c3ccc(-c4ccccc4)cc3)CC2)cc1	68.2*	7.1	5.3	-6.2	-2.8	-0.5	43.5	-0.7	-12.1
COc1ccc(OCC(=O)N2CCN(c3nnc(-c4ccc(C)cc4)c4ccccc34)CC2)cc1	96.1*	-3.3	16.9	24.0	1.6	-0.2	83.2*	-1.5	-12.4
Cc1cc(C)n2c(SCC(=O)Nc3ccccc3C#N)nnc2n1	-11.7	-7.3	1.0	-18.3	-0.7	-0.2	.	.	.
COc1ccc(NC(=O)c2sc(SCc3ccccc3)nc2N)cc1	88.3*	1.5	6.3	2.9	-4.6	-2.4	68.8*	-0.3	-12.2
CCc1ccc(CNC(=O)C2CCN(S(=O)(=O)N3CCC4(CC3)OCCO4)CC2)cc1	47.2*	1.5	4.7	-7.6	-0.2	-2.5	21.9	-0.2	11.5
CCCc1ncc(CN2CCCCC2C(=O)Nc2ccc(Oc3ccccc3)nc2)cn1 (stereo not drawn)	14.7	1.7	0.7	3.3	-8.0	-0.5	.	.	.
Oc1cccc(/C=C/c2ccc3cccc(O)c3n2)c1	-6.2	30.4	31.4	-9.9	0.4	-0.2	.	.	.
Cc1ccccc1CN(C)C(C)C(=O)NCc1ccccc1 (stereo not drawn)	-1.6	-0.7	7.2	.	.	1.0	.	.	.
SMILES	EBI2 antag	CXCR6 inh	CCR6 antag	APJ antag	APJ ag	iPSC survival up	EBI2 antag conf	EBI2 ag	bGal counter
O=C(c1ccc(-n2cccn2)cc1)N1CCN(c2ncccc2C(F)(F)F)CC1	86.6*	-3.1	15.6	-1.6	-0.1	-0.3	79.6*	0.5	7.4
O=C(CSc1nc2ccccc2c(=O)[nH]1)NCc1ccc(Cl)cc1	-1.9	-2.7	-2.3	8.2	0.3	-1.1	.	.	.
O=C(CCC1CCCC1)NNC(=O)COc1ccc(Br)cc1	78.8*	2.1	-0.8	6.1	-0.5	-0.1	36.9	-0.5	-7.2
COc1ccc(C2CC(c3ccccc3)=NN2C(=O)COC(=O)c2cc(S(=O)(=O)N3CCOCC3)ccc2F)cc1 (stereo not drawn)	54.0*	4.1	3.8	2.2	-1.7	-2.0	52.5*	0.3	7.0
CCOC(=O)c1c(N)sc(C(N)=O)c1C	-7.3	-9.4	13.0	2.2	-2.7	-0.6	.	.	.
O=C(O)c1cc([N+](=O)[O-])c(Sc2nc3ccccc3[nH]2)c([N+](=O)[O-])c1	-6.2	6.5	9.8	-4.6	2.4	0.4	.	.	.
Cc1ccc(OCC(=O)N2CCN(C(=O)c3cccs3)CC2)cc1	60.1*	-1.9	-1.9	-3.9	-2.4	-1.6	41.1	1.4	-2.9
Cc1ccc(OCC(=O)N2CCN(C(=O)c3ccco3)CC2)cc1	52.2*	4.4	10.1	-14.4	-4.3	-0.7	23.2	3.0	7.0
CCCCCn1c(SCc2ccncc2)nc2cc(C(=O)NCc3ccco3)ccc2c1=O	37.5*	16.0	17.2	-7.6	-4.4	-0.3	21.2	-0.2	6.3
CCCOc1ccc(Cl)cc1/C=C1/C(=O)ON=C1C	-7.5	-23.7	-1.1	-10.8	1.6	0.0	.	.	.
COCCNc1nc(NCCOc2ccccc2Cl)c2sc(-c3ccccc3)cc2n1	40.4*	16.2	.	.	.	-2.5	23.2	-2.2	-3.4
COc1ccc(C2(C)NC(=O)N(CC(=O)c3cc(C)n(C4CC4)c3C)C2=O)cc1OC (stereo not drawn)	-13.2	-7.2	4.6	-7.2	-2.8	1.7	.	.	.

Screens (PubChem BioAssay)
